# Laboratory results taken from ChEMBL document CHEMBL4431302, “Vobatensines A-F, Cytotoxic Iboga-Vobasine Bisindoles from Tabernaemontana corymbosa” (J Nat Prod, 2016).
# How the values were obtained:
# [1] = Growth inhibition of human KB/S cells after 72 hrs by MTT assay; assay type: functional
# In short: (§1)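 Cytotoxicity run by a previously reported procedure, with vincristine and cisplatin as positive controls.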
# [2] = tested on: KB/VJ300; assay: Growth inhibition of human KB/VJ300 cells after 72 hrs by MTT assay; assay type: functional, cell-based; settings: KB/VJ300, 72 h; in short: as §1
# [3] = tested on: PC-3; assay: Growth inhibition of human PC3 cells after 72 hrs by MTT assay; assay type: functional, cell-based; settings: PC-3, 72 h; in short: as §1
# [4] = tested on: LNCaP; assay: Growth inhibition of human LNCAP cells after 72 hrs by MTT assay; assay type: functional, cell-based; in short: as §1
# [5] = tested on: MCF7; assay: Growth inhibition of human MCF7 cells after 72 hrs by MTT assay; assay type: functional, cell-based; settings: MCF7, 72 h; in short: as §1
# [6] = tested on: MDA-MB-231; assay: Growth inhibition of human MDA-MB-231 cells after 72 hrs by MTT assay; assay type: functional, cell-based; settings: MDA-MB-231, 72 h; in short: as §1
# [7] = tested on: A549; assay: Growth inhibition of human A549 cells after 72 hrs by MTT assay; assay type: functional, cell-based; settings: A549, 72 h; in short: as §1
# [8] = tested on: HCT-116; assay: Growth inhibition of human HCT116 cells after 72 hrs by MTT assay; assay type: functional, cell-based; settings: HCT-116, 72 h; in short: as §1
# [9] = tested on: HT-29; assay: Growth inhibition of human HT-29 cells after 72 hrs by MTT assay; assay type: functional, cell-based; settings: HT-29, 72 h; in short: as §1
# [10] = tested on: KB/VJ300; assay: Growth inhibition of human KB/VJ300 cells after 72 hrs in presence of vincristine by MTT assay; assay type: functional, cell-based; settings: KB/VJ300, 72 h
# In short: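 Vincristine-resistant KB/VJ300 cells were exposed to test compound together with vincristine at 0.1 μg/mL, a multidrug-resistance reversal set-up. Cytotoxicity was run by a previously reported procedure, with vincristine and cisplatin as positive controls.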
Structure (SMILES),IC50 [1] [µM],IC50 [2] [µM],IC50 [3] [µM],IC50 [4] [µM],IC50 [5] [µM],IC50 [6] [µM],IC50 [7] [µM],IC50 [8] [µM],IC50 [9] [µM],IC50 [10] [µM]
CC[C@@H]1CN(C)[C@H]2Cc3c([nH]c4ccccc34)[C@@H](c3cc4[nH]c5c(c4cc3OC)CCN3C[C@H]4C[C@H]([C@@H](C)O)[C@H]3[C@H]5C4)C[C@H]1[C@@H]2C(=O)OC,8,8.1,6.9,> 10,9.3,3.6,9.6,3.5,2.4,8.6
CC[C@@H]1CN(C)[C@H]2Cc3c([nH]c4ccccc34)[C@@H](c3cc4[nH]c5c(c4cc3OC)CCN3C[C@H]4C[C@H](CC)[C@H]3[C@H]5C4)C[C@H]1[C@@H]2C(=O)OC,8,8.3,3.5,> 10,3.4,2.8,> 10,2.9,0.92,9.3
C/C=C1/CN(C)[C@H]2Cc3c([nH]c4ccccc34)[C@@H](c3cc4[nH]c5c(c4cc3OC)CCN3C[C@H]4C[C@H](CC)[C@H]3[C@H]5C4)C[C@H]1[C@@H]2C(=O)OC,5.3,5,2.8,> 10,6,2.5,6.8,1.6,0.93,7
CC[C@@H]1CN(C)[C@H]2Cc3c([nH]c4ccccc34)[C@@H](c3cc4c(cc3OC)C(=O)[C@@]3(CCN5C[C@H]6C[C@H](CC)[C@H]5[C@H]3C6)N4)C[C@H]1[C@@H]2C(=O)OC,> 10,> 10,8.1,> 10,7.5,3.3,8.4,7.8,1.8,5.1
C/C=C1/CN(C)[C@H]2Cc3c([nH]c4ccccc34)[C@@H](c3cc4[nH]c5c(c4cc3OC)CCN3C[C@H]4C[C@H]([C@@H](C)O)[C@H]3[C@H]5C4)C[C@H]1[C@@H]2C(=O)OC,8.2,7.2,5.7,> 10,8.8,3.9,9.7,3,1.2,> 10
CC[C@]1(O)C[C@H]2CN(CCc3c([nH]c4ccccc34)[C@@](C(=O)OC)(c3cc4c(cc3OC)N(C=O)[C@H]3[C@@](O)(C(=O)OC)[C@H](OC(C)=O)[C@]5(CC)C=CCN6CC[C@]43[C@@H]65)C2)C1 [VINCRISTINE],0.0024,6.6,,,,,,,,
C/C=C1/CN2CC[C@]34C(=C(C=O)C1C[C@H]23)Nc1cc([C@H]2C[C@@H]3/C(=C\C)CN(C)[C@@H](Cc5c2[nH]c2ccccc52)[C@H]3C(=O)OC)ccc14,> 10,> 10,5.4,> 10,8.6,4.5,9.2,6.7,1.3,> 10
C/C=C1/CN(C)[C@H]2Cc3c([nH]c4ccccc34)[C@@H](c3c(OC)ccc4[nH]c5c(c34)CCN3C[C@H]4C[C@H](CC)[C@H]3[C@H]5C4)C[C@H]1[C@@H]2C(=O)OC,> 10,10 to 30,7.7,> 10,> 10,4.6,> 10,7.4,1.9,9 to 9.6
C/C=C1/CN(C)[C@H]2Cc3c([nH]c4ccccc34)[C@@H](c3cc4c(cc3OC)C(=O)[C@@]3(CCN5C[C@H]6C[C@H](CC)[C@H]5[C@H]3C6)N4)C[C@H]1[C@@H]2C(=O)OC,8.3,9.1,8.8,10,9.4,7.7,9.1,7.1,2.9,3.3
C/C=C1/CN(C)[C@H]2Cc3c([nH]c4ccccc34)[C@@H](c3cc4c(cc3OC)[C@@]3(O)CCN5C[C@H]6C[C@H](CC)[C@H]5[C@@H](C6)C3=N4)C[C@H]1[C@@H]2C(=O)OC,> 10,10 to 30,5.6,> 10,> 10,> 10,> 10,9.7,7.2,9 to 9.2
COc1ccc(CCN(C)CCCC(C#N)(c2ccc(OC)c(OC)c2)C(C)C)cc1OC (stereo not given) [VERAPAMIL],> 10,> 10,,,,,,,,4.6
